According to ChEMBL document CHEMBL1146760, “3,4-Dihydronaphthalen-1(2H)-ones: novel ligands for the benzodiazepine site of alpha5-containing GABAA receptors” (Bioorg Med Chem Lett, 2004):

Tests used:
[1] = molecular target: T1, GABA-A receptor; alpha-5/beta-3/gamma-2 (Homo sapiens) (UniProt P18507+P28472+P31644); assay: Percentage modulation of submaximal (EC20) response to GABA-A receptor alpha-5-beta-3-gamma-2 subunits expressed in mouse fibroblast L(tk-) cells; format: functional, cell-based
How it was run: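 Whole-cell patch clamp of mouse fibroblast L(tk⁻) cells stably expressing human α5β3γ2. Percentage maximum modulation of current relative to a submaximal (EC20) GABA response, taken from fitted concentration–response curves. Mean ± SEM of at least three individual curves.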

[2] = molecular target: T1, GABA-A receptor; alpha-5/beta-3/gamma-2 (Homo sapiens); assay: Percentage modulation of submaximal (EC20) response to GABA-A receptor alpha-5-beta-3-gamma-2 subunits expressed in Xenopus laevis oocytes; format: functional, cell-based; details: Oocyte
[3] = molecular target: T2, GABA-A receptor; alpha-3/beta-3/gamma-2 (Homo sapiens, UniProt P18507+P28472+P34903); assay: Inhibition of [3H]-Ro- 15-1788 binding to recombinant human gamma-aminobutyric-acid A receptor alpha-3-beta-3-gamma-2; format: protein-complex assay
T2 sequence (P18507 whole entry): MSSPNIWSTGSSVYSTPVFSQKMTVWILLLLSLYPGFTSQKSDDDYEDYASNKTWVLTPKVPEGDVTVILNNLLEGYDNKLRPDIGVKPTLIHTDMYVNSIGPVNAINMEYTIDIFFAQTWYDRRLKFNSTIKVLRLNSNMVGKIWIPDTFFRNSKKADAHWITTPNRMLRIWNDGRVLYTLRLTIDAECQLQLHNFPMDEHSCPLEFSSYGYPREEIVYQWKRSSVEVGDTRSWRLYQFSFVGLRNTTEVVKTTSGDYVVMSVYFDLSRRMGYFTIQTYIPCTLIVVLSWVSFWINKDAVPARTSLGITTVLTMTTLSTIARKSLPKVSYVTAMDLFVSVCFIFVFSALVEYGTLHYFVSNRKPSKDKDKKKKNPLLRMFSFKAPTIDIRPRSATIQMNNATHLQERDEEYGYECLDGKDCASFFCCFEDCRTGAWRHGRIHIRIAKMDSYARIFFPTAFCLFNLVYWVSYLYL
T2 sequence (P28472 whole entry): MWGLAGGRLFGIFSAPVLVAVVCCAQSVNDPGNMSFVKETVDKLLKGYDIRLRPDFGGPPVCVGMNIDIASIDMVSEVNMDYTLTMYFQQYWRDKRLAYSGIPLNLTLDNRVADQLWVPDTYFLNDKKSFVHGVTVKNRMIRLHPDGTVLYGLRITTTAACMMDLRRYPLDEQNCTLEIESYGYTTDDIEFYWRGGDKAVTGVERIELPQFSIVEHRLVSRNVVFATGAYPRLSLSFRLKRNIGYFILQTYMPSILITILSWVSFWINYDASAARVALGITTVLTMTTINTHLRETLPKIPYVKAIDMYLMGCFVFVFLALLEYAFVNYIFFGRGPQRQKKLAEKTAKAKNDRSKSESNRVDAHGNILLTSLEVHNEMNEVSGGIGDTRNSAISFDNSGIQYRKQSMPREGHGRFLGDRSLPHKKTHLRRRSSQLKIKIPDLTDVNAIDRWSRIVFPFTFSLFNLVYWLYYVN
T2 sequence (P34903 whole entry): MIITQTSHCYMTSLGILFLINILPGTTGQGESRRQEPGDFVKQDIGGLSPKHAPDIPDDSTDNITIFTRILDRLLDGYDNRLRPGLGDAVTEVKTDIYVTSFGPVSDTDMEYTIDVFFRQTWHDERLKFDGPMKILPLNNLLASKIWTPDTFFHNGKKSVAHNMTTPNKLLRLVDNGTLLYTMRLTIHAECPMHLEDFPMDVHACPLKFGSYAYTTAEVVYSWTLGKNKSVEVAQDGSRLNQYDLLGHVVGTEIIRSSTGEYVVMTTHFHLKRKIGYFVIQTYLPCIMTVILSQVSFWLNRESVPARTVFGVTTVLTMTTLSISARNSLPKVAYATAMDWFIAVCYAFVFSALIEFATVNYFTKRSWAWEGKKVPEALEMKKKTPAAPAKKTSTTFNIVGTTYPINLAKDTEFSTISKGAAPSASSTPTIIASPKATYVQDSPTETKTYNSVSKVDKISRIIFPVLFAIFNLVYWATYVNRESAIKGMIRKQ
How it was run: (§1)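 Displacement of [3H]Ro 15-1788 from recombinant human GABAA receptor subtypes; Ki reported as mean ± SEM of at least three independent determinations, or mean of two determinations with both individual values shown.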

[4] = molecular target: T3, GABA-A receptor; alpha-2/beta-3/gamma-2 (Homo sapiens, UniProt P18507+P28472+P47869); assay: Inhibition of [3H]-Ro- 15-1788 binding to recombinant human gamma-aminobutyric-acid A receptor alpha-2-beta-3-gamma-2; format: protein-complex assay; how it was run: as §1
T3 sequence (P18507 whole entry): T2 sequence (P18507 whole entry)
T3 sequence (P28472 whole entry): T2 sequence (P28472 whole entry)
T3 sequence (P47869 whole entry): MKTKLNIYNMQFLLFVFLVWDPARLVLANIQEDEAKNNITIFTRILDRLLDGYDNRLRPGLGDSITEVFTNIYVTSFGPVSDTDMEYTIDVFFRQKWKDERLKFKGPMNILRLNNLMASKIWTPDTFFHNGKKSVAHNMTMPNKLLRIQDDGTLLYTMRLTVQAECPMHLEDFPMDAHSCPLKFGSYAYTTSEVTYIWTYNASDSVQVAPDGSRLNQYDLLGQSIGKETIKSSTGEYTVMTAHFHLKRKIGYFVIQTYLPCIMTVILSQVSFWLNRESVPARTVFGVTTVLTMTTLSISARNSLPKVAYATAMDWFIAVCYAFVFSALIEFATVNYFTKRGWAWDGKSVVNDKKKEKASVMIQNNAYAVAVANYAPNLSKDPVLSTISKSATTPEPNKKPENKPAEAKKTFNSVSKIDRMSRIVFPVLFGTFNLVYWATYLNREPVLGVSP

[5] = molecular target: T4, GABA-A receptor; alpha-5/beta-3/gamma-2 (Homo sapiens, UniProt P18507+P28472+P31644); assay: Inhibition of [3H]-Ro- 15-1788 binding to human GABA-A receptor alpha-5-beta-3-gamma-2 subunits; format: protein-complex assay; how it was run: as §1
T4 sequence (P18507 whole entry): T2 sequence (P18507 whole entry)
T4 sequence (P28472 whole entry): T2 sequence (P28472 whole entry)
T4 sequence (P31644 whole entry): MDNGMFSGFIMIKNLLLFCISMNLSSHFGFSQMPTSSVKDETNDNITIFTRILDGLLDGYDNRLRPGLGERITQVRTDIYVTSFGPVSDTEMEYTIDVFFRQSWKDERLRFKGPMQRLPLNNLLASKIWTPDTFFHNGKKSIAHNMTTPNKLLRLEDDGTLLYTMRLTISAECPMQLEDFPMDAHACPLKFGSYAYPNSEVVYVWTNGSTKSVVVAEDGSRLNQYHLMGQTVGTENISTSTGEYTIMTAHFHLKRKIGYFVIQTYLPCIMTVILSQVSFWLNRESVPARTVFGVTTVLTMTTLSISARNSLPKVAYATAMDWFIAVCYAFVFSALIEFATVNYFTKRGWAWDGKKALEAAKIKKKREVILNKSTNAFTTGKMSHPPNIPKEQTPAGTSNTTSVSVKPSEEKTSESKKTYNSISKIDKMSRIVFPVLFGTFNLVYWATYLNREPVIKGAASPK

[6] = molecular target: T5, GABA-A receptor; alpha-1/beta-3/gamma-2 (Homo sapiens, UniProt P14867+P18507+P28472); assay: Inhibition of [3H]-Ro- 15-1788 binding to recombinant human gamma-aminobutyric-acid A receptor alpha-1-beta-3-gamma-2; format: protein-complex assay; how it was run: as §1
T5 sequence (P14867 whole entry): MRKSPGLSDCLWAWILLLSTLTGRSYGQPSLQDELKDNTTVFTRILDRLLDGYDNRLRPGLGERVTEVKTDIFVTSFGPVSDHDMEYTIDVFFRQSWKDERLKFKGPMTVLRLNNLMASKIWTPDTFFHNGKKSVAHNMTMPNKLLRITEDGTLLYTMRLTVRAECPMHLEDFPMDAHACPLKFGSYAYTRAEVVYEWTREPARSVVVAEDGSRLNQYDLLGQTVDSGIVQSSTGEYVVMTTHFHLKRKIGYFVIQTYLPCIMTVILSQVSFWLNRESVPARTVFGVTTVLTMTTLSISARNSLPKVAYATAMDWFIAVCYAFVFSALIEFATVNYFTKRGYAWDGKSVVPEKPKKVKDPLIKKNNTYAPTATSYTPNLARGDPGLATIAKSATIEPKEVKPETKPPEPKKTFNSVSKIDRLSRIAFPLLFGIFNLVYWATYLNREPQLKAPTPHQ
T5 sequence (P18507 whole entry): T2 sequence (P18507 whole entry)
T5 sequence (P28472 whole entry): T2 sequence (P28472 whole entry)

[7] = molecular target: T6, Gamma-aminobutyric acid receptor subunit alpha-5 (Homo sapiens) (UniProt P31644); assay: Selectivity for GABA-A receptor alpha-5 subunit over alpha1,2,3 (range 10-13)
T6 sequence (whole entry): T4 sequence (P31644 whole entry)

[8] = molecular target: T6, Gamma-aminobutyric acid receptor subunit alpha-5 (Homo sapiens); assay: Selectivity for GABA-A receptor alpha-5 subunit over alpha1,2,3 (range 6-8)
[9] = molecular target: T6, Gamma-aminobutyric acid receptor subunit alpha-5 (Homo sapiens); assay: Selectivity for GABA-A receptor alpha5 subunit over alpha1,2,3 (range 5-9)
[10] = molecular target: T6, Gamma-aminobutyric acid receptor subunit alpha-5 (Homo sapiens); assay: Selectivity for GABA-A receptor alpha-5 subunit over alpha1,2,3
[11] = molecular target: T6, Gamma-aminobutyric acid receptor subunit alpha-5 (Homo sapiens); assay: Selectivity for GABA-A receptor alpha-5 subunit over alpha1,2,3 (range 6-14)
[12] = molecular target: T6, Gamma-aminobutyric acid receptor subunit alpha-5 (Homo sapiens); assay: Selectivity for GABA-A receptor alpha-5 subunit over alpha1,2,3 (range 3-12)
[13] = molecular target: T6, Gamma-aminobutyric acid receptor subunit alpha-5 (Homo sapiens); assay: Selectivity for GABA-A receptor alpha-5 subunit over alpha1,2,3 (range 16-38)
[14] = molecular target: T6, Gamma-aminobutyric acid receptor subunit alpha-5 (Homo sapiens); assay: Selectivity for GABA-A receptor alpha-5 subunit over alpha1,2,3 (range 7-13)
[15] = molecular target: T6, Gamma-aminobutyric acid receptor subunit alpha-5 (Homo sapiens); assay: Selectivity for GABA-A receptor alpha-5 subunit over alpha1,2,3 (range 5-11)
[16] = molecular target: T6, Gamma-aminobutyric acid receptor subunit alpha-5 (Homo sapiens); assay: Selectivity for GABA-A receptor alpha-5 subunit over alpha1,2,3 (range 14-35)
[17] = molecular target: T6, Gamma-aminobutyric acid receptor subunit alpha-5 (Homo sapiens); assay: Selectivity for GABA-A receptor alpha-5 subunit over alpha1,2,3 (range 5-15)

| SMILES | Efficacy [1] | Efficacy [2] | Ki [3] | Ki [4] | Ki [5] | Ki [6] | also measured |
| --- | --- | --- | --- | --- | --- | --- | --- |
| CCc1c(C(=O)OC)ncc2[nH]c3cc(OC)c(OC)cc3c12 | -57% | -34% |  |  |  |  |  |
| COc1nc(CSc2ccc(-c3nccs3)c3c2C(=O)CC(C)C3)ns1 (stereo not given) | 57% |  | 35 nM | 34 nM | 3.2 nM | 40 nM | Selectivity [7]: 13 |
| CSc1ccc(-c2ccccn2)c2c1C(=O)CC(C)C2 (stereo not given) |  | -5% | 42 nM | 63 nM | 7.5 nM | 63 nM | Selectivity [8]: 8 |
| CCSc1ccc(-c2cnccn2)c2c1C(=O)CC(C)C2 (stereo not given) |  | 2% | 13 nM | 19 nM | 2.1 nM | 11 nM | Selectivity [9]: 9 |
| CCSc1ccc(-c2ccccn2)c2c1C(=O)CCC2 |  |  | > 300 nM | > 300 nM | 103 nM | > 300 nM | Selectivity [10]: > 3 |
| CNC1=Nc2ccc(Cl)cc2C(c2ccccc2)=[N+]([O-])C1 | 99% | 134% |  |  |  |  |  |
| CCSc1ccc(-c2ncco2)c2c1C(=O)CC(C)C2 (stereo not given) |  | 5% | 16 nM | 38 nM | 2.6 nM | 37 nM | Selectivity [11]: 14 |
| CSc1ccc(-c2ccccn2)c2c1C(=O)CC(C)(C)C2 | -32% |  | 59 nM | 60 nM | 19 nM | 229 nM | Selectivity [12]: 12 |
| CC1CC(=O)c2c(SCc3ncn(C)n3)ccc(-c3nccs3)c2C1 (stereo not given) | 29% |  | 16 nM | 20 nM | 1 nM | 38 nM | Selectivity [13]: 38 |
| CCSc1ccc(-c2cccc[n+]2[O-])c2c1C(=O)CC(C)C2 (stereo not given) | 80% |  | 286 nM | 271 nM | 25 nM | > 300 nM | Selectivity [10]: > 11 |
| CCSc1ccc(-c2ccccn2)c2c1C(=O)CC(C)C2 (stereo not given) |  | 2% | 15 nM | 13 nM | 1.9 nM | 25 nM | Selectivity [14]: 13 |
| CC1CC(=O)c2c(Sc3cccs3)ccc(-c3ccccn3)c2C1 (stereo not given) |  | 50% | 4.5 nM | 5.4 nM | 0.5 nM | 2.3 nM | Selectivity [15]: 11 |
| CC1CC(=O)c2c(SCc3cn[nH]n3)ccc(-c3nccs3)c2C1 (stereo not given) | 6% |  | 36 nM | 57 nM | 2.6 nM | 92 nM | Selectivity [16]: 35 |
| CCSc1ccc(-c2nccs2)c2c1C(=O)CC(C)C2 (stereo not given) |  | -8% | 12 nM | 15 nM | 1 nM | 5.4 nM | Selectivity [17]: 15 |
